p47phox inh: inhibitors of human p47phox binding; inhibition, % at 24.7 µM; p47phox/p22phox peptide binding, fluorescence polarization, 2 h; AID 1274; 0.53% of 220,000 active; P14598;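 active means inhibition above about 30%, limit read from the data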;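 further: 0% = p47phox with labelled peptide and 100% = labelled peptide alone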
ABCB1 block: blocks JC-1 efflux by human ABCB1 transporter. 0.067% of 190,000 active. CCRF-Adr cells, flow cytometry. inhibition, % at 6.6 µM. P08183. AID 1326; in the data active means inhibition above about 40%;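 further: 0% = vehicle and 100% = reference inhibitor; higher value means more JC-1 retained so stronger ABCB1 efflux block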
Target sequence (P08183 whole entry, looked up): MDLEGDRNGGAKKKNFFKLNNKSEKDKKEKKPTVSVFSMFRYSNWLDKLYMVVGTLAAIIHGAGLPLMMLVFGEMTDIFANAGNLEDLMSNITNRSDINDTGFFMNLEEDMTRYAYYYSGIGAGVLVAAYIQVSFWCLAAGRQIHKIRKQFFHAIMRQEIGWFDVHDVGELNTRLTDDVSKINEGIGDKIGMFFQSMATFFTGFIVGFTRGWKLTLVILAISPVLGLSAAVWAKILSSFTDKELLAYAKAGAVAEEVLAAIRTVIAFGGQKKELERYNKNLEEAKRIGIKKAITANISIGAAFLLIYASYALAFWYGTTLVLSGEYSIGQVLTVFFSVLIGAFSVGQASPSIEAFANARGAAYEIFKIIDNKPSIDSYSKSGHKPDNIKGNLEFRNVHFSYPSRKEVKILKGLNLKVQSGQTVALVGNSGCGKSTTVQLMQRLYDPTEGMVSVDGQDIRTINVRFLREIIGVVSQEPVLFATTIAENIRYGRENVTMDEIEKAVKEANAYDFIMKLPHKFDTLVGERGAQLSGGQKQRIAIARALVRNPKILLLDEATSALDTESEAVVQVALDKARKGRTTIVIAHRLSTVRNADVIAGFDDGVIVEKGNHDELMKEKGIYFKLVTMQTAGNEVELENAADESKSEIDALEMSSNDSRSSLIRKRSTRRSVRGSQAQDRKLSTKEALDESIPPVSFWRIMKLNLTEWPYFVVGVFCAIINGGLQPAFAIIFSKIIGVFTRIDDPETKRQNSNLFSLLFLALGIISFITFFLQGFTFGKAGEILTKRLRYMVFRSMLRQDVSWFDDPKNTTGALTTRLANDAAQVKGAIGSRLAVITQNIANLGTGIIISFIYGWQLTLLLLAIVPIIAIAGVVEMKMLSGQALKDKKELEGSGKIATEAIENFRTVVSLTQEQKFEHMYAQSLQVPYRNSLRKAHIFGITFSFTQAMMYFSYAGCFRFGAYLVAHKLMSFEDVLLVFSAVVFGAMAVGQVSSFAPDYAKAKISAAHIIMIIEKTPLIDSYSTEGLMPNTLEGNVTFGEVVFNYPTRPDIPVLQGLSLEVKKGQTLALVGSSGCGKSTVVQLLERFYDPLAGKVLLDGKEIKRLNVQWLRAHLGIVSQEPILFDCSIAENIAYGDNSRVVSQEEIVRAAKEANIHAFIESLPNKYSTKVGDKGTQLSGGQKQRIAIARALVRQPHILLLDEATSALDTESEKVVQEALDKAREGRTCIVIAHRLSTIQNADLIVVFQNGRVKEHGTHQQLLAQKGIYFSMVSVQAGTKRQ
Diaph act CS: counter-screen for diaphorase-based assays: diaphorase activators and chemical reducers; Diaphorase/resazurin coupled assay, resorufin fluorescence, 16 min; stronger effect = higher value; 1 = vehicle wells, 0 = NADH-free wells; activation factor at 20 µM; 0.005% of 190,000 active; AID 1229;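 active means diaphorase activity raised at least twofold by the compound at 20 µM; inactive means activation factor below 2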
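System – purified diaphorase enzyme from Clostridium kluyveri · Input – enzyme 0.07 U/mL final · Also added – final NADH 0.114 mM, resazurin 0.1 mM · Measured by – fluorescence of resorufin, 544 nm excitation, 590 nm emission · Timing – 16 min enzyme reaction, ambient temperature · Measure – resorufin increase flagging diaphorase activators or reducers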
Efa HMGR inh: inhibitors of class II HMG-CoA reductase from Enterococcus faecalis; 0.41% of 190,000 active; AID 1066; inhibition, % at 10 µM; purified E. faecalis HMGR, NADPH absorbance 340 nm kinetic;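 active means inhibition above a set limit, the median over all tested compounds plus 3 SD, cut at about 9.5% in these data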;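 further: enzyme runs in reverse so mevalonate oxidation gives rising NADPH absorbance; 0% = complete reaction with DMSO and 100% = background rate lacking mevalonate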
Diaphorase inh: inhibits diaphorase or chemically oxidizes, flagging diaphorase assay artifacts; diaphorase resazurin-to-resorufin fluorescence, NADH, 16 min; bacterial (C. kluyveri) enzyme, not human; inhibition, % at 20 µM; 0.69% of 190,000 active; AID 1217;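 active means primary screen inhibition at 20 µM above a set limit, cut at about 50% in these data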;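 further: plate controls were DMSO with full reaction for no effect and wells lacking NADH for full effect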
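Benchmarks: positive control wells lacking NADH, neutral wells with DMSO only. System: bacterial diaphorase enzyme (C. kluyveri). Input: 0.14 U/mL diaphorase, enzyme working solution. Detection: resorufin fluorescence, excitation 544 nm, emission 590 nm. Times: 16-min room-temperature incubation before reading.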
ABCG2 block: inhibitors of human ABCG2 transporter, ABCB1 counter-screen; Q9UNQ0; IgMXP3 cells, JC-1 efflux, flow cytometry; inhibition, % at 6.6 µM; 0.1% of 190,000 active; AID 1325;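 active means inhibition above 80%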;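 further: 0% = DMSO and 100% = nicardipine control wells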
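material = IgMXP3 (ABCG2) plus far-red-tagged CCRF-Adr (ABCB1) cells | amount = 3 million cells/mL, equal mix of both lines | also added = JC-1 transporter substrate | dosing = one concentration, 6.6 µM final | schedule = 10 min at 25 °C | measured by = flow cytometric JC-1 green MFI at 530 nm | read-out basis = percent efflux inhibition, scaled nicardipine 100% to DMSO 0%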
ABCB1 confirm: confirmation of human ABCB1 transporter inhibitors, ABCG2 counter-screen | shares compounds with ABCG2 block | CCRF-Adr cells, JC-1 efflux, flow cytometry | inhibition, % at 6.6 µM | 7% of 270 active | AID 1451;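 active means inhibition of pump activity above 50%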;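 further: 0% = DMSO and 100% = nicardipine full pump inhibition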
ABCG2 confirm: confirmation of human ABCG2 transporter inhibitors, ABCB1 counter-screen; shares compounds with ABCG2 block; IgMXP3 cells, JC-1 efflux, flow cytometry; inhibition, % at 6.6 µM; 6% of 270 active;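 active means inhibition above 50%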;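 further: 0% = DMSO wells and 100% = nicardipine pump inhibitor wells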
IgMXP3 autofluor: compound fluoresces at 488/530 nm in IgMXP3 cells | 30% of 270 active | compound autofluorescence 488/530 nm, flow; stronger effect = higher value | shares compounds with ABCG2 block | fluorescence at 6.6 µM | AID 1480;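 active means fluorescence in ABCG2-expressing cells above the plate's control-well mean plus 3 SD, cut at about 15 in these data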;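 further: median cell fluorescence with compound minus that of DMSO-treated control cells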
CCRF autofluor: counter-screen for ABCB1 inhibitors: compound fluorescence in CCRF-Adr cells; shares compounds with ABCG2 block; compound autofluorescence 488/530 nm, flow cytometry; stronger effect = higher value; fluorescence at 6.6 µM; 30% of 270 active;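 active means fluorescence beyond the plate control mean plus 3 SD, with a fluorescence-to-maximum score over 2, cut at about 25 in these data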
An asterisk follows results filed as active; . = no result given. Sampled rows, rich in hits. Any-hit rate of the full collection: about 1.6%.

SMILES	p47phox inh	ABCB1 block	Diaph act CS	Efa HMGR inh	Diaphorase inh	ABCG2 block	others
O=C1NC(=O)[C@]2(Cc3ccccc3N3CCN(c4ccccc4)CC32)C(=O)N1c1ccccc1 (some centres not stated)	-9.1	0.4	0.9	-0.3	14.1	0.9
FC(F)(F)c1cccc(-n2nnnc2C2(N3CCOCC3)CCCCC2)c1	-4.4	0.4	0.9	-4.8	14.2	1.5
COc1ccc(OC)c(NC2=NCCCS2)c1	-16.2	0.6	1.1	4.3	-6.7	4.0
CC(=NCC1CCCO1)c1c(O)n(Cc2ccccc2)c(=O)[nH]c1=O (configuration not stated)	-18.6	0.8	0.8	-1.1	19.3	3.7
O=C1NC(=O)C(=Cc2ccc(N3CCOCC3)o2)C(=O)N1	57.9*	1.2	0.9	-3.7	7.9	2.2
O=[N+]([O-])/C(Cl)=C1\NCCN1Cc1ccc(Cl)nc1	-6.8	0.0	1	13.8*	-1.5	0.0
Oc1ccccc1/C=N/NP(=S)(c1ccccc1)c1ccccc1	0.8	-0.2	1	-1.4	4.5	1.5
CCC(C)N1C(=O)NC(=O)C2(Cc3c(ccc4ccccc34)N(C)C2)C1=O (configuration not stated)	0.1	0.1	0.3	-5.5	73.8*	0.0
O=C1NC(=O)N(Cc2ccc(F)cc2)C(=O)/C1=C\c1ccc(N2CCCC2)cc1	193.4*	.	.	.	.	.
Cc1c2cnn(CC(=O)N3CCC4(CC3)OCCO4)c(=O)c2c(C)n1Cc1ccccc1F	-5.0	0.1	0.9	12.4*	11.7	0.7
Cc1cccc(-n2c(O)c(C=Nc3ccc(Br)cn3)c(=O)[nH]c2=O)c1	-1.5	-0.3	.	-1.3	.	11.1
CN(C)c1nc(-c2ccccc2)[n+](C)s1	-2.2	1.8	0.9	-1.1	5.0	15.6
CC(=O)OC1N=C(c2ccccc2)c2cc(Br)ccc2N(C)C1=O (configuration not stated)	32.2*	0.7	0.9	3.8	8.1	1.6
CCCCn1c(NS(=O)(=O)c2ccc(C)cc2)c(C(=O)OCC)c2nc3ccccc3nc21	-6.4	-1.9	0.7	2.6	31.6	10.1
CC(Cc1ccccc1)NC(=O)Cc1ccc(N(C)C)cc1 (configuration not stated)	1.8	0.6	0.9	10.7*	8.3	2.5
Cc1c(C(c2ccc(Br)cc2)c2c(O)c3ccccc3oc2=O)c(=O)n(-c2ccccc2)n1C (configuration not stated)	52.6*	0.9	0.8	-5.2	16.3	-1.6
O=C(O)c1cccc2c1NC(C(=O)O)C1CC(Sc3ccccc3[N+](=O)[O-])C(Cl)C21 (configuration not stated)	26.5	-1.0	0.1	1.4	92.6*	-6.4
O=[N+]([O-])/C=C1/NCCN1Cc1ccc(Cl)nc1	-4.1	1.0	0.9	-2.4	5.6	1.4
CCN1CCN(C(=O)Cc2ccccc2OC)CC1	-11.6	0.7	0.9	14.2*	7.5	1.4
COc1ccc(C(=O)C2CCCN(Cc3cnc(C)s3)C2)c(OC)c1 (configuration not stated)	6.6	-0.5	0.9	15.9*	10.6	2.3
C=C(CO)CC1CC(O)[C@]2(C)OC3CC4OC5C[C@]6(C)O[C@]7(C)CCC8OC9C[C@]%10(C)OC%11C(C)=CC(=O)OC%11CC%10OC9C[C@@H](C)C8OC7CC6O[C@]5(C)C/C=C\C4OC3CC2O1 (some centres not stated)	-5.7	11.1	0.6	-2.6	35.6	3.2
O=C1NC2NC(=O)N([N+](=O)[O-])C2N1 (configuration not stated)	5.2	.	.	.	.	.
CC(C)=CCC12CN3CCN(CC(C3)C1=O)C2	-61.0	4.3	0.8	-4.3	15.1	106.7*	ABCB1 confirm=-3.2;ABCG2 confirm=7.0;IgMXP3 autofluor=2.81;CCRF autofluor=18.9

From PubChem BioAssay
